The source made the active and inactive calls. No cut-off for these calls is given here.
Tests used:
[1] = system: HepG2; assay: Cytotoxicity against human HepG2 cells assessed as cell viability at 5 to 100 uM after 24 hrs by MTT assay relative to control; assay type: functional, cell-based
Outline: (§1)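 HepG2 cells kept in DMEM with 10% FBS and penicillin/streptomycin at 37 °C under 5% CO2. Cells were exposed for 24 h to chalcone analogues at various concentrations, up to 100 µM, and viability was then read by MTT assay.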

[2] = system: HepG2; assay: Cytotoxicity against human HepG2 cells assessed as cell viability at 100 uM after 24 hrs by MTT assay; assay type: functional; conditions: HepG2, 24 h, read-out: GI; outline: as §1
[3] = system: HepG2; assay: Induction of apoptosis in human HepG2 cells assessed as early apoptotic cells at 50 uM by annexin V-FITC/propidium iodide staining-based flow cytometric analysis (reference value: 1.9 +/- 0.5%); assay type: functional
[4] = system: HepG2; assay: Cytotoxicity against human HepG2 cells assessed as cell viability after 24 hrs by MTT assay; assay type: functional, cell-based; conditions: HepG2, 24 h; outline: as §1
[5] = system: HepG2; assay: Induction of apoptosis in human HepG2 cells assessed as increase in Bax/Bcl2 ratio at 25 to 50 uM after 24 hrs by Western blot analysis; assay type: functional, cell-based
Outline: (§2)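 HepG2 cells were grown in 60 mm dishes and treated at 25 and 50 µM for 24 h. Whole-cell extracts were made in RIPA buffer with 1× protease inhibitor cocktail and 1 mM PMSF. Lysates (20 µg) were run on SDS–PAGE and transferred to PVDF. Blots were probed with epitope-specific antibodies against GAPDH and the target proteins and detected by ECL.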

[6] = system: HepG2; assay: Induction of apoptosis in human HepG2 cells assessed as cleavage of caspase-9 at 25 to 50 uM after 24 hrs by Western blot analysis; assay type: functional, cell-based; outline: as §2
[7] = system: HepG2; assay: Induction of apoptosis in human HepG2 cells assessed as cell shrinking at 25 to 50 uM by phase contrast microscopic analysis; assay type: functional, cell-based
[8] = system: HepG2; assay: Induction of apoptosis in human HepG2 cells assessed as karyorrhexis at 25 to 50 uM by phase contrast microscopic analysis; assay type: functional, cell-based
[9] = system: LLC-PK1; assay: Cytotoxicity against porcine LLC-PK1 cells assessed as cell viability after 24 hrs by MTT assay; assay type: cell-based; conditions: Sus scrofa, LLC-PK1, 24 h
[10] = system: HepG2; assay: Induction of apoptosis in human HepG2 cells assessed as early apoptotic cells at 25 uM by annexin V-FITC/propidium iodide staining-based flow cytometric analysis (reference value: 1.9 +/- 0.5%); assay type: functional
[11] = system: HepG2; assay: Cytotoxicity against human HepG2 cells assessed as cell viability at 50 uM after 24 hrs by MTT assay; assay type: functional; conditions: HepG2, 24 h, read-out: GI; outline: as §1
[12] = system: HepG2; assay: Induction of apoptosis in human HepG2 cells assessed as cleavage of caspase-3 at 25 to 50 uM after 24 hrs by Western blot analysis; assay type: functional, cell-based; outline: as §2
[13] = system: HepG2; assay: Cytotoxicity against human HepG2 cells assessed as cell viability at 5 to 100 uM after 24 hrs by MTT assay; assay type: functional; outline: as §1
[14] = system: HepG2; assay: Induction of apoptosis in human HepG2 cells assessed as progressive condensation at 25 to 50 uM by phase contrast microscopic analysis; assay type: functional, cell-based
[15] = system: HepG2; assay: Induction of apoptosis in human HepG2 cells assessed as cleavage of caspase-8 at 25 to 50 uM after 24 hrs by Western blot analysis; assay type: functional, cell-based; outline: as §2
[16] = system: HepG2; assay: Induction of apoptosis in human HepG2 cells assessed as cleavage of PARP at 25 to 50 uM after 24 hrs by Western blot analysis; assay type: functional, cell-based; outline: as §2

O=C(/C=C/c1ccc2ccccc2c1)c1ccc(Cl)cc1
growth inhibition (GI) [1]: inactive

O=C(/C=C/c1ccc(-c2ccccc2)cc1)c1ccc(Cl)cc1
growth inhibition (GI) [1]: inactive

CCn1c2ccccc2c2cc(/C=C/C(=O)c3ccc(OC)c(OC)c3)ccc21
growth inhibition (GI) [1]: inactive

CCn1c2ccccc2c2cc(/C=C/C(=O)c3ccc(Cl)cc3)ccc21
growth inhibition (GI) [1]: inactive

COc1cccc(C(=O)/C=C/c2cc(OC)c(Br)c(OC)c2)c1
inhibition of growth at 100 µM [2]: 98% | Activity [3]: 31.2% | IC50 [4]: 26 µM | Activity [5]: Active | Activity [6]: inactive | Activity [7]: Active | Activity [8]: Active | IC50 [9]: 83 µM | Activity [10]: 8.5% | inhibition of growth at 50 µM [11]: ≤ 91% | Activity [12]: Active | growth inhibition (GI) [13]: >50% | Activity [14]: Active | Activity [15]: Active | Activity [16]: Active

COc1ccc(C(=O)/C=C/c2ccc(-c3ccccc3)cc2)cc1OC
growth inhibition (GI) [1]: inactive

O=C(/C=C/c1ccc2ccccc2c1)c1ccc(Br)cc1
growth inhibition (GI) [1]: inactive

COc1cc(/C=C/C(=O)c2ccc(Br)cc2)cc(OC)c1Br
growth inhibition (GI) [13]: >50%
